Sampled rows, rich in hits. Any-hit rate of the full collection: about 3.9%.
TAAR1 antagonist: antagonists of human TAAR1. Q96RJ0. CHO RD-HGA16 TAAR1, Fluo-8 calcium fluorescence, antagonist. inhibition, % at 3 µM. 1.5% of 360,000 active;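 active = inhibition above a per-plate cutoff, the mean inhibition of test compounds on that plate plus 3 SD, cut at about 49% in these data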;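 also: 0% = DMSO plus EC80 beta-PEA response and 100% = DMSO alone without agonist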
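Test system: CHO RD-HGA16 cells bearing hTAAR1 | Reagent: β-PEA, EC80 | Compound dosing: 3 µM, single point | Schedule: Dye loading 75 min at 37 °C, then 30 min room temperature | Signal: Calcium fluorescence with Fluo-8 | Evaluation: Percent inhibition of PEA-evoked calcium signal, max/basal emission ratio | Control set: DMSO-only wells and EC80 β-PEA-stimulated wells | Repeats: Singlicate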
TMEM16A act: mouse TMEM16A channel activation, primary screen. 0.3% of 340,000 active. HEK293 TMEM16A/YFP-H148Q/I152L, iodide quench fluorescence; active compounds read low. B-score at 10 µM;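 active = fluorescence-ratio B-score plate-corrected deviation score at least 3 library SD below zero, with starting fluorescence score within 5 deviations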;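 also: channel opened by trigger with iodide after compound preincubation; score built on the fluorescence ratio of max minus min over baseline; more negative score means more quench and so TMEM16A activation or potentiation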
Target sequence (Q8BHY3 whole entry, looked up): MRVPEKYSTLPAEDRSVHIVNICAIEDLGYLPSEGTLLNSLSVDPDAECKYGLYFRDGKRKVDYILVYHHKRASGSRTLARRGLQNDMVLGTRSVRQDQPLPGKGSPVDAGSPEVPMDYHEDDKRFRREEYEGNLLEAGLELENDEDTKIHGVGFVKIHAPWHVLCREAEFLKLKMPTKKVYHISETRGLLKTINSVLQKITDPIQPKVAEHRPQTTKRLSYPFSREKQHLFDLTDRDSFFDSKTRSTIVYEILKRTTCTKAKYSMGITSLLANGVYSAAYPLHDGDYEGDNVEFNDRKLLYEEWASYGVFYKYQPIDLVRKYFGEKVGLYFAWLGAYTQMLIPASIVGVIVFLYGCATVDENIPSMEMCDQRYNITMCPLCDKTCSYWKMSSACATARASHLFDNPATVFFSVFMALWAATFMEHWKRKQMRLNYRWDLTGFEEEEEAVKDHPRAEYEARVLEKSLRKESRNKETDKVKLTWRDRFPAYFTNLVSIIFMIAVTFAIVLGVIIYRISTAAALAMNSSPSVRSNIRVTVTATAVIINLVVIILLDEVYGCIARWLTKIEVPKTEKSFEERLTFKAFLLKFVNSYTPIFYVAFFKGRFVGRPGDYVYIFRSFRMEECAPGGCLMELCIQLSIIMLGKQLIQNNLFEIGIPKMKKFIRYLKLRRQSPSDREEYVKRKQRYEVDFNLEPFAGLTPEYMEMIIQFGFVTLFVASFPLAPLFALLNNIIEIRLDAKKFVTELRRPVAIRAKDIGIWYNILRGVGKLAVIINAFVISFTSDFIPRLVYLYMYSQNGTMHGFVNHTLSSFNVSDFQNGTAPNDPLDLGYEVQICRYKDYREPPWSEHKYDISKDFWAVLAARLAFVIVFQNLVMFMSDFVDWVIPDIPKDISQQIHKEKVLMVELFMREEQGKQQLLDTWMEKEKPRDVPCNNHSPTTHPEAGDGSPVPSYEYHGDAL
CRFR2-BP ag: CRF-BP/CRF-R2 complex agonism; activation, % at 13.2 µM; 0.46% of 350,000 active; HEK293 CRF-R2/CRF-BP, calcium dye fluorescence (FLIPR); percent of saturating CRF peptide response; AID 588473;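 active = activation of at least 50%, plus an integration ratio under a set limit after plate pattern correction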;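 also: plate controls were neutral control wells without compound for no effect and CRF at EC100 for full effect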
TMEM16A inh: blocks the mouse calcium-activated chloride channel TMEM16A | 1.2% of 310,000 active | Q8BHY3 | HEK293 TMEM16A/YFP iodide influx fluorescence, ionomycin | normalized B-score (activity score, 25-100; higher = stronger inhibition) at 10 µM;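 active = ratio plate-corrected score three or more library SD toward inhibition, starting fluorescence score within five deviations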;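 also: score derived from kinetic fluorescence span divided by baseline fluorescence per well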
TAAR1 ag: agonists of human TAAR1 | activation, % at 3 µM | AID 624467 | Q96RJ0 | CHO RD-HGA16 TAAR1, Fluo-8 calcium fluorescence; vehicle wells 0%, saturating PEA agonist 100% | 0.99% of 360,000 active;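 active = activation above the mean activation of all test compounds in the run plus 3 SD, cut at about 38% in these data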
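Test system: RD-HGA16 (CHO) cells co-expressing Gα16 and hTAAR1 | Doses: Single dose, 3 µM | Schedule: 17-24 h seeding, 75 min 37 °C dye, 30 min RT | Evaluation: % activation from peak over basal fluorescence ratio, DMSO-to-PEA scaled | Technique: Kinetic Fluo-8 calcium fluorescence | Benchmarks: Low control DMSO, high control PEA (EC100)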
CRFBP-R2 block: blocks CRF-induced signaling of the CRF-BP/CRF-R2 complex | HEK293 CRF-R2/CRF-BP, CRF-induced calcium fluorescence | inhibition, % at 11.8 µM | 0.59% of 350,000 active | AID 588475;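 active = inhibition of the ligand-induced calcium signal above about 50% at the single tested concentration, limit read from the data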
TMEM16A reconf: TMEM16A (mouse) chloride channel inhibition, re-confirmation. HEK293 TMEM16A/YFP-H148Q, iodide quench fluorescence; ionomycin added to raise cell calcium. shares compounds with TMEM16A inh. inhibition, % at 10 µM. 39% of 2,300 active;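 active = mean duplicate percent inhibition, scaled so buffer wells are 0 and the reference blocker 100, over three buffer SD above buffer mean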
HEK293 Ca mobil: counter-screen for TMEM16A inhibitors: effect on calcium mobilization; calcium response (% of ionomycin), % at 10 µM; 2% of 2,300 active; shares compounds with TMEM16A inh; TMEM16A/YFP HEK293, Fluo4 calcium mobilization;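 active = duplicate-averaged calcium signal over 20% of the ionomycin maximum, relative to buffer baseline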;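 also: each well's signal is peak minus trough fluorescence divided by its pre-addition baseline; 0% = buffer wells and 100% = ionomycin wells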
YFP-HEK293 quench: counter-screen for TMEM16A inhibitors: effect in parental YFP-HEK293 cells; YFP ratio F(max-min)/F0 at 10 µM; iodide YFP quench, ionomycin; shares compounds with TMEM16A inh; 2,300 tested, under 10 active;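 active = yellow fluorescent protein signal ratio exceeding the buffer control mean by over 5 SD of those controls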;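 also: ratio is mean of duplicate wells from kinetic YFP trace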
ClC-1 inh: selectivity of TMEM16A inhibitors: inhibition of rat ClC-1 chloride channel; CHO ClC-1-YFP, iodide influx fluorescence quench; iodide control reads 0, buffer control 100; ratio percent, % at 10 µM; shares compounds with TMEM16A inh; 2,300 tested, under 10 active; AID 652236;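 active = duplicate-mean ratio percent above the mean of iodide-only control wells, which defines zero, plus 5 of their SD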;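 also: higher percent means stronger block of ClC-1 iodide influx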
* = called active by the depositor; i = inactive; . = no result shown.

SMILES | TAAR1 antagonist | TMEM16A act | CRFR2-BP ag | TMEM16A inh | TAAR1 ag | CRFBP-R2 block | TMEM16A reconf | HEK293 Ca mobil | YFP-HEK293 quench | ClC-1 inh
Cc1cc(=O)oc2cc(OCC(=O)N3CCN(C(C)c4ccccc4)CC3)c(Cl)cc12 (stereo not given) | 7 | -42* | -1 | . | 6 | -9 | . | . | . | .
O=C(CN1CCOCC1)NCC(=O)Nc1ccc(Br)cc1C(=O)c1ccccc1 | 21 | i | -1 | i | 2 | 3 | . | . | . | .
Cn1nc(-c2ccc(OCC(=O)N3CCN(Cc4ccccc4)CC3)cc2)c2ccccc2c1=O | 32 | i | 0 | 100* | 14 | 16 | 20%* | i | -0.96 | -14
COC(=O)C1=C(c2ccc(F)cc2OCc2ccccc2)C[C@@H]2CC[C@H]1N2C(=O)NCC1CC1 | 6 | i | -2 | . | 17 | 6 | . | . | . | .
O=c1[nH]c(=O)n(CCC2=CCCCC2)c(O)c1C=NC1CCN(Cc2ccccc2)CC1 | -29 | i | 2 | 25* | 11 | -33 | i | i | -0.96 | -7
C[C@]12C[C@H](O)[C@@H](O)CC1=CCC1C2CC[C@@]2(C)C1CC[C@@H]2O (stereo not given in full) | 3 | i | 4 | . | 3 | 5 | . | . | . | .
Cc1cc2c(C(F)(F)F)cc(=O)oc2c2c1NCCC2 | 1 | i | 178* | i | 15 | -214 | 18%* | 30%* | -0.94 | -4
COC(=O)C1=C(c2cccc(OCc3ccccc3)c2)C[C@@H]2CC[C@H]1N2C(=O)NCc1ccc(C(F)(F)F)cc1 | 6 | i | 2 | . | 3 | 15 | . | . | . | .
O=[N+]([O-])c1ccc(NCc2ccc(Cl)cc2)c2ccncc12 | -1 | i | -1 | i | 16 | 13 | . | . | . | .
COc1ccc(-n2nnnc2C(c2ccnc3ccccc23)N2CCC(n3c(=O)[nH]c4ccccc43)CC2)cc1 (stereo not given) | 18 | . | . | . | 17 | . | . | . | . | .
C#C[C@]1(O)CCC2C3C(=O)C=C4C(Cl)=CCC[C@]4(C)C3CC[C@@]21C (stereo not given in full) | 12 | i | -3 | . | 5 | -13 | . | . | . | .
COC(=O)C1=C(c2cccc(OC)c2OC)C[C@@H]2CC[C@H]1N2C(=O)NCCS(C)=O (stereo not given in full) | 15 | i | 0 | 100* | 6 | 0 | i | i | -1 | -10
CNC(=O)Oc1c(C)[nH]ccc1=O | -14 | . | -1 | . | 1 | 10 | . | . | . | .
Cc1ccc(N2C(=O)NC(=O)/C(=C\c3cccn3C(C)(C)C)C2=O)cc1 | 12 | i | 2 | i | 22 | -17 | . | . | . | .
C=CCn1c(O)c(C(CC)=Nc2cccc(C(=O)O)c2)c(=O)[nH]c1=O | -38 | i | 2 | i | 1 | -1 | . | . | . | .
CC[C@H](C)[C@@H]1O[C@@]2(C=CC1C)CC1C[C@@H](CC=C(C)C(O[C@H]3CC(OC)C(O[C@H]4CC(OC)C(O)C(C)O4)C(C)O3)C(C)C=CC=C3CO[C@@H]4C(O)C(C)=C[C@@H](C(=O)O1)[C@]34O)O2 (stereo not given in full) | . | . | . | 25* | . | . | . | . | . | .
Cc1ccc(-n2c(=S)[nH]c3ccccc3c2=O)cc1C | 5 | . | -2 | . | -1 | -2 | . | . | . | .
O=C(COc1ccccc1)c1cn(Cc2ccccc2)c2ccccc12 | 21 | i | 15 | i | 6 | 11 | i | i | -0.76 | 12
